Experimental data reported in ChEMBL document CHEMBL1240362, “Intrapulmonary pharmacokinetics of S-013420, a novel bicyclolide antibacterial, in healthy Japanese subjects” (Antimicrob Agents Chemother, 2010).
Values after ≈ are worked out from the molar mass of the structure shown.

Experiments:
[1] = Ratio of epithelial lining fluid AUC (0 to 24 hrs) to plasma AUC (0 to 24 hrs) in healthy human at 400 mg, po administered as single dose
[2] = Plasma concentration in healthy human at […], po after 6 hrs; assay type: ADME, organism-based; set-up: route oral
In short: (§1)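 Healthy nonsmoking Japanese men, 20-45 y, given one oral 400 mg suspension dose. Blood drawn at 0-72 h, spun at 1,600 × g for 10 min at 4°C, plasma kept at −20°C. Drug measured by validated LC/MS/MS, linear 0.005-5 μg/ml. Values are mean ± SD, n = 28. Cmax, Tmax and t1/2,z are model-independent; AUC0-24 by trapezoidal method.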

Homo sapiens [3] = experiment: Toxicity in healthy human assessed as other cellular fractions in bronchoalveolar fluid at […], po administered as single dose after 24 hrs; assay type: organism-based, Lung; set-up: route oral; conditions: in vivo
In short: (§2)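 Healthy Japanese male never-smokers, aged 20 to 45 years with normal BMI, got one open-label oral 400 mg suspension dose. Four subjects per time group had one fiber-optic bronchoscopic BAL at the assigned post-dose time. The first aliquot was discarded and the last three were pooled. BAL fluid was held on ice and spun at 400 × g for 5 min at 4°C. Pellet cells were counted by hemocytometer, with a differential count on a stained cytocentrifuge preparation.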

[4] = Ratio of AUC (0 to 24 hrs) in plasma of healthy human to MIC90 for erythromycin-susceptible Staphylococcus aureus; assay type: functional
[5] = AUC (0 to 24 hrs) in plasma of healthy human at 400 mg, po administered as single dose by linear trapezoidal method
[6] = Drug level in alveolar macrophages of healthy human at […], po administered as single dose after 8 hrs; assay type: ADME, organism-based, Macrophage; set-up: route oral; conditions: read-out: Drug uptake
In short: (§3)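 One oral 400 mg suspension dose; four volunteers lavaged at each time (2-24 h). Cell pellet from the pooled 2nd-4th aspirates was counted (hemocytometer, stained cytospin differential). Drug in cell suspension measured by HPLC, divided by AM volume assuming 2.42 μl/10^6 cells. Cmax and Tmax are model-independent, based on mean concentrations at each time.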

[7] = Drug level in alveolar macrophages of healthy human at […], po administered as single dose after 24 hrs; assay type: ADME, organism-based, Macrophage; set-up: route oral; conditions: read-out: Drug uptake
In short: as §3

[8] = Plasma concentration in healthy human at […], po after 2 hrs; assay type: ADME, organism-based; set-up: route oral
In short: as §1

[9] = Cmax in plasma of healthy human at 400 mg, po administered as single dose
[10] = Ratio of drug level in alveolar macrophages to plasma in healthy human at 400 mg, po administered as single dose after 4 hrs
Homo sapiens [11] = experiment: Toxicity in healthy human assessed as eosinophil count in bronchoalveolar fluid at 400 mg, po administered as single dose after 24 hrs; conditions: in vivo
[12] = Tmax in alveolar macrophages of healthy human at 400 mg, po administered as single dose
Homo sapiens [13] = experiment: Toxicity in healthy human assessed as eosinophil count in bronchoalveolar fluid at 400 mg, po administered as single dose after 4 hrs; conditions: in vivo
[14] = Ratio of drug level in alveolar macrophages to plasma in healthy human at 400 mg, po administered as single dose after 8 hrs
[15] = Ratio of AUC (0 to 24 hrs) in plasma of healthy human to MIC90 for Moraxella catarrhalis; assay type: functional
[16] = Drug level in alveolar macrophages of healthy human at […], po administered as single dose after 12 hrs; assay type: ADME, organism-based, Macrophage; set-up: route oral; conditions: read-out: Drug uptake
In short: as §3

[17] = Drug level in alveolar macrophages of healthy human at […], po administered as single dose after 2 hrs; assay type: ADME, organism-based, Macrophage; set-up: route oral; conditions: read-out: Drug uptake
In short: as §3

Homo sapiens [18] = experiment: Toxicity in healthy human assessed as lymphocytes count in bronchoalveolar fluid at […], po administered as single dose after 6 hrs; assay type: organism-based, Lung; set-up: route oral; conditions: in vivo
In short: as §2

Homo sapiens [19] = experiment: Toxicity in healthy human assessed as lymphocytes count in bronchoalveolar fluid at […], po administered as single dose after 8 hrs; assay type: organism-based, Lung; set-up: route oral; conditions: in vivo
In short: as §2

Homo sapiens [20] = experiment: Toxicity in healthy human assessed as eosinophil count in bronchoalveolar fluid at 400 mg, po administered as single dose after 12 hrs; conditions: in vivo
[21] = Ratio of AUC (0 to 24 hrs) in plasma of healthy human to MIC90 for Haemophilus influenzae; assay type: functional
Homo sapiens [22] = experiment: Toxicity in healthy human assessed as alveolar macrophage count in bronchoalveolar fluid at 400 mg, po administered as single dose after 8 hrs; conditions: in vivo
Staphylococcus aureus [23] = experiment: Antimicrobial activity against methicillin susceptible Staphylococcus aureus; assay type: functional
[24] = Ratio of alveolar macrophages AUC (0 to 24 hrs) to plasma AUC (0 to 24 hrs) in healthy human at 400 mg, po administered as single dose
[25] = Plasma concentration in healthy human at […], po after 24 hrs; assay type: ADME, organism-based; set-up: route oral
In short: as §1

[26] = Ratio of drug level in epithelial lining fluid to plasma in healthy human at […] administered as single dose after 8 hrs; assay type: ADME, organism-based; set-up: route oral; conditions: po
In short: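 For each subject, ELF or AM drug level after the single oral 400 mg dose is divided by the plasma level sampled at the BAL time (2-24 h). Ratios are summarized per four-subject group.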

Homo sapiens [27] = experiment: Toxicity in healthy human assessed as alveolar macrophage count in bronchoalveolar fluid at 400 mg, po administered as single dose after 12 hrs; conditions: in vivo
[28] = Drug level in epithelial lining fluid of healthy human at […], po administered as single dose after 8 hrs; assay type: ADME, organism-based; set-up: route oral; conditions: read-out: Drug uptake
In short: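 Four healthy male volunteers per BAL time (2-24 h) after one oral 400 mg suspension dose. Single bronchoscopic lavage; first aliquot discarded, next three pooled. Supernatant separated at 400 × g, 5 min, 4°C, and drug assayed by LC/MS/MS. ELF level = CBAL × urea plasma/urea BAL, with urea corrected for blood contamination via RBC ratio. PK parameters are model-independent, based on the mean concentration at each time.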

Homo sapiens [29] = experiment: Toxicity in healthy human assessed as eosinophil count in bronchoalveolar fluid at […], po administered as single dose after 2 hrs; assay type: organism-based, Lung; set-up: route oral; conditions: in vivo
In short: as §2

[30] = AUC (0 to 24 hrs) in epithelial lining fluid of healthy human at 400 mg, po administered as single dose by linear trapezoidal method
[31] = Ratio of AUC (0 to 24 hrs) in […] healthy epithelial lining fluid to MIC90 for Haemophilus influenzae; assay type: functional
[32] = Ratio of drug level in epithelial lining fluid to plasma in healthy human at 400 mg, po administered as single dose after 12 hrs
Staphylococcus aureus [33] = experiment: Antimicrobial activity against erythromycin-susceptible Staphylococcus aureus; assay type: functional
Homo sapiens [34] = experiment: Toxicity in healthy human assessed as neutrophil count in bronchoalveolar fluid at […], po administered as single dose after 12 hrs; assay type: organism-based, Lung; set-up: route oral; conditions: in vivo
In short: as §2

SMILES: CC[C@H]1OC(=O)[C@H](C)C(=O)[C@H](C)[C@@H](O[C@@H]2O[C@H](C)C[C@H](N(C)C)[C@H]2O)[C@@]2(C)C[C@@H](C)/C(=N\C(C)=O)[C@H](C)[C@@H](OC/C(=N\OCc3ccc(-n4cccn4)nc3)CO2)[C@]1(C)O [MODITHROMYCIN]
- Kp [1]: 20.3
- concentration at 6 h [2]: 540 ng/mL
- Activity (Homo sapiens [3]): 0%
- RatioAUC/MIC [4]: 41.8
- AUC(0-t) at 24 h [5]: 10500 ng·h/mL
- concentration at 8 h [6]: 125 µg/mL
- concentration at 24 h [7]: 68 µg/mL
- concentration at 2 h [8]: 646 ng/mL
- Cmax [9]: 687 ng/mL
- Kp at 4 h [10]: 201
- Activity (Homo sapiens [11]): 0%
- Tmax [12]: 12 h
- Activity (Homo sapiens [13]): 0.1%
- Kp at 8 h [14]: 283
- RatioAUC/MIC [15]: 20.9
- concentration at 12 h [16]: 176 µg/mL
- concentration at 2 h [17]: 61 µg/mL
- Activity (Homo sapiens [18]): 13%
- Activity (Homo sapiens [19]): 9.3%
- Activity (Homo sapiens [20]): 0.9%
- RatioAUC/MIC [21]: 1.3
- Activity (Homo sapiens [22]): 90.4%
- MIC90 (Staphylococcus aureus [23]): ≤ 0.063 µg/mL
- Kp [24]: 245
- concentration at 24 h [25]: 315 ng/mL
- Kp at 8 h [26]: 25.9
- Activity (Homo sapiens [27]): 85.9%
- concentration at 8 h [28]: 11400 ng/mL
- Activity (Homo sapiens [29]): 0%
- AUC(0-t) at 24 h [30]: 212 µg·h/mL
- RatioAUC/MIC [31]: 26.6
- Kp at 12 h [32]: 13.8
- MIC90 (Staphylococcus aureus [33]): 0.25 µg/mL (≈ 0.297 µM)
- Activity (Homo sapiens [34]): 0%
